ChEMBL document CHEMBL4330096, “Discovery of potent and selective 5-azaindazole inhibitors of leucine-rich repeat kinase 2 (LRRK2) - Part 1” (Bioorg Med Chem Lett, 2019)

Key:
[1] = target: Casein kinase I (Homo sapiens) (UniProt Q9HCP0+P78368+P48730+P49674+P48729); assay: Inhibition of CK1 (unknown origin) at 10 uM relative to control; format: protein assay
Procedure, shortened: (§1)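 Single-point screen of each compound against a panel of 59 protein kinases, at 1 or 10 μM. The panel data are also summarised as a rescaled geometric mean selectivity score.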

[2] = target: Ribosomal protein S6 kinase alpha-5 (Homo sapiens) (UniProt O75582); assay: Inhibition of MSK1 (unknown origin) at 10 uM relative to control
Chain of Ribosomal protein S6 kinase alpha-5 (Homo sapiens) (O75582 whole entry, looked up): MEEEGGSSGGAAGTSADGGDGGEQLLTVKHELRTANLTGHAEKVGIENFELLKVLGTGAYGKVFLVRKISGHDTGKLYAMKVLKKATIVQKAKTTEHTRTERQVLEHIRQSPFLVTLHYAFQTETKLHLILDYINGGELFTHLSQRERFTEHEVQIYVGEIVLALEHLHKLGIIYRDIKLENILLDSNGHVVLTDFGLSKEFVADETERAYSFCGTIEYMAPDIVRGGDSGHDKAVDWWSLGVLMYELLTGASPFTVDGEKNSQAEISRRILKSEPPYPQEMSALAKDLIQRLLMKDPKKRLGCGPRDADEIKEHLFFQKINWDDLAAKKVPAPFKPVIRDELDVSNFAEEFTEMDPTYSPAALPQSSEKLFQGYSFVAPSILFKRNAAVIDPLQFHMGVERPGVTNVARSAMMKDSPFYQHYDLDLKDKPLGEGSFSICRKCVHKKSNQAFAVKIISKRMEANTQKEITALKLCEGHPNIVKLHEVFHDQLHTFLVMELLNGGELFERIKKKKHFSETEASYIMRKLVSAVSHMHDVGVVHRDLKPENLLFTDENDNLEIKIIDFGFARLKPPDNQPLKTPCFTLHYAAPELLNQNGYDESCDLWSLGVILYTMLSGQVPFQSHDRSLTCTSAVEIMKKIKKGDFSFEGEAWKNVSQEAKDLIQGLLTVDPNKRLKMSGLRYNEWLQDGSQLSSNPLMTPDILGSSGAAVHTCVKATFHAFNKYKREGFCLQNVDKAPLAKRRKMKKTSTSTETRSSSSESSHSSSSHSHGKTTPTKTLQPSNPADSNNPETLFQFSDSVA
Procedure, shortened: (§2)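 Single-concentration screen of each compound against a 59-protein-kinase panel, run at 10 µM or 1 µM. Activity relative to control is shown as a heat map across the panel.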

[3] = target: Ribosomal protein S6 kinase alpha-1 (Homo sapiens) (UniProt Q15418); assay: Inhibition of RSK1 (unknown origin) at 10 uM relative to control; procedure, shortened: as §2
Chain of Ribosomal protein S6 kinase alpha-1 (Homo sapiens) (Q15418 whole entry): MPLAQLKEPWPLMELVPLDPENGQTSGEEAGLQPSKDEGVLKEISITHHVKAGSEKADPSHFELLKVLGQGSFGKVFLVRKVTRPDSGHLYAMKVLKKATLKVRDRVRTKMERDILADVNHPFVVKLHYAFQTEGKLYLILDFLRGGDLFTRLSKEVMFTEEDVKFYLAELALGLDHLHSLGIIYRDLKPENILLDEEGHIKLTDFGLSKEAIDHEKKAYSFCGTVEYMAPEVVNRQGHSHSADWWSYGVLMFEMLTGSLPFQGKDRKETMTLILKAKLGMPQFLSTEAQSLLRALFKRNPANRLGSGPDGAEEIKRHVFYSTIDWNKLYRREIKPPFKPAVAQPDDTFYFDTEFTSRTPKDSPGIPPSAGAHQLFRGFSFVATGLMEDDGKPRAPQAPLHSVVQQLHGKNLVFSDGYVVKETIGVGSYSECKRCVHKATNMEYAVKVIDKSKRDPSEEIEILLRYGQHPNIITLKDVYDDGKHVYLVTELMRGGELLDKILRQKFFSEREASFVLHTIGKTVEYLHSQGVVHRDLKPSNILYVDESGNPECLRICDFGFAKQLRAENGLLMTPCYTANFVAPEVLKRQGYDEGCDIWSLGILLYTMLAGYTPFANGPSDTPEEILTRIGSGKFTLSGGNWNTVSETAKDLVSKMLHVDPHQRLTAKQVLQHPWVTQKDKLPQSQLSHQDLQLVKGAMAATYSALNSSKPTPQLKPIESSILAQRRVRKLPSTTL

[4] = target: Ribosomal protein S6 kinase alpha-3 (Homo sapiens) (UniProt P51812); assay: Inhibition of RSK2 (unknown origin) at 10 uM relative to control
Procedure, shortened: (§3)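 Single-concentration screen across a panel of 59 protein kinases, with each compound tested at one fixed concentration. The read-out is residual kinase activity relative to control. Panel results are also condensed into a rescaled geometric mean (RGM) selectivity score.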

[5] = target: SRSF protein kinase 1 (Homo sapiens) (UniProt Q96SB4); assay: Inhibition of SRPK1 (unknown origin) at 10 uM relative to control; procedure, shortened: as §3
[6] = target: Aurora kinase B (Homo sapiens) (UniProt Q96GD4); assay: Inhibition of Aurora B (unknown origin) at 10 uM relative to control; procedure, shortened: as §1
[7] = target: T1, Eukaryotic elongation factor 2 kinase (Homo sapiens) (UniProt O00418); assay: Inhibition of EF2K (unknown origin) at 10 uM relative to control; procedure, shortened: as §1
T1 sequence (whole entry): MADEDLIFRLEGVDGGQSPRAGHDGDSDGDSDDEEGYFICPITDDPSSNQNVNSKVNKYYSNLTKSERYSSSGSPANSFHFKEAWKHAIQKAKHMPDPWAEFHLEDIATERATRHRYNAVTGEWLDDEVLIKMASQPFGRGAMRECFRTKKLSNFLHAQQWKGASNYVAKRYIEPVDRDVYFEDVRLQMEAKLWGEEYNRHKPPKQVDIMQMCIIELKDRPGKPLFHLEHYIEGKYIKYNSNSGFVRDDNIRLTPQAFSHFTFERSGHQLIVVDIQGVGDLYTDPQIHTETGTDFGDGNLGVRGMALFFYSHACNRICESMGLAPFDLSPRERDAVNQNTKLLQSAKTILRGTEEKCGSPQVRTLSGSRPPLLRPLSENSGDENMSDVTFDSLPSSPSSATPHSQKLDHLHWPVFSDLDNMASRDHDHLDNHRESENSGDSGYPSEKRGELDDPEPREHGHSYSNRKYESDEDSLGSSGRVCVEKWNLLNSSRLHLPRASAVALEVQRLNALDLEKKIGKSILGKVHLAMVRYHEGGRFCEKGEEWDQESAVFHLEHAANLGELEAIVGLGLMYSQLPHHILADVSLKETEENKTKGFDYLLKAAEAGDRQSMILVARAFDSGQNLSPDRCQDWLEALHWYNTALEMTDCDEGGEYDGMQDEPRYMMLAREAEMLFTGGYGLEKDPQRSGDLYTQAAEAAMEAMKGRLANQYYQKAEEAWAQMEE

[8] = target: T2, Ephrin type-B receptor 3 (Homo sapiens) (UniProt P54753); assay: Inhibition of EPHB3 (unknown origin) at 10 uM relative to control; procedure, shortened: as §1
T2 sequence (whole entry): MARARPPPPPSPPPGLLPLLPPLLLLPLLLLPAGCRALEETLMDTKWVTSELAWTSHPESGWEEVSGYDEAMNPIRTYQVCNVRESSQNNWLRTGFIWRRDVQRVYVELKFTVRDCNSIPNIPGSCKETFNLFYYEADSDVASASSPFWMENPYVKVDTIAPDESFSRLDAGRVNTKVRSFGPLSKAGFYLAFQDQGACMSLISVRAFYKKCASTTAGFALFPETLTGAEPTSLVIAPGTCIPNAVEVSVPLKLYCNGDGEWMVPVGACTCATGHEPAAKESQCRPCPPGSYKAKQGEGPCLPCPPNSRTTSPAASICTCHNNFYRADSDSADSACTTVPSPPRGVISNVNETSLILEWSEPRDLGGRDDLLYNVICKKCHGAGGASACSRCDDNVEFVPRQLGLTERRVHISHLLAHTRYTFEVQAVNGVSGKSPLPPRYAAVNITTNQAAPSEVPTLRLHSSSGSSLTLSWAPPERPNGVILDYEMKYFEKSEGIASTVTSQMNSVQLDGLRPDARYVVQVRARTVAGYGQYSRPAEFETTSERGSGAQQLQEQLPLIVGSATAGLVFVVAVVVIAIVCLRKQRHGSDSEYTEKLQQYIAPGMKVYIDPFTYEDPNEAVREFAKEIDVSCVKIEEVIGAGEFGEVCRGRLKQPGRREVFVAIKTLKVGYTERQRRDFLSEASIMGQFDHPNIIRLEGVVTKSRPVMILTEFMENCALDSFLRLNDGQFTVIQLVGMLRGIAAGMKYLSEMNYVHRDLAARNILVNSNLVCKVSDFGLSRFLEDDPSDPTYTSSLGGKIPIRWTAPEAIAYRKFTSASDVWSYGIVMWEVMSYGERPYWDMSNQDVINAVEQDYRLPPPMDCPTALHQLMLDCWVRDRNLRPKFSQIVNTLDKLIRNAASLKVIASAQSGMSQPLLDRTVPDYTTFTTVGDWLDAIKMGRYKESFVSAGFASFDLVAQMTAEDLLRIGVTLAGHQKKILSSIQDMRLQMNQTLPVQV

[9] = target: Maternal embryonic leucine zipper kinase (Homo sapiens) (UniProt Q14680); assay: Inhibition of MELK (unknown origin) at 10 uM relative to control; procedure, shortened: as §2
Chain of Maternal embryonic leucine zipper kinase (Homo sapiens) (Q14680 whole entry, looked up): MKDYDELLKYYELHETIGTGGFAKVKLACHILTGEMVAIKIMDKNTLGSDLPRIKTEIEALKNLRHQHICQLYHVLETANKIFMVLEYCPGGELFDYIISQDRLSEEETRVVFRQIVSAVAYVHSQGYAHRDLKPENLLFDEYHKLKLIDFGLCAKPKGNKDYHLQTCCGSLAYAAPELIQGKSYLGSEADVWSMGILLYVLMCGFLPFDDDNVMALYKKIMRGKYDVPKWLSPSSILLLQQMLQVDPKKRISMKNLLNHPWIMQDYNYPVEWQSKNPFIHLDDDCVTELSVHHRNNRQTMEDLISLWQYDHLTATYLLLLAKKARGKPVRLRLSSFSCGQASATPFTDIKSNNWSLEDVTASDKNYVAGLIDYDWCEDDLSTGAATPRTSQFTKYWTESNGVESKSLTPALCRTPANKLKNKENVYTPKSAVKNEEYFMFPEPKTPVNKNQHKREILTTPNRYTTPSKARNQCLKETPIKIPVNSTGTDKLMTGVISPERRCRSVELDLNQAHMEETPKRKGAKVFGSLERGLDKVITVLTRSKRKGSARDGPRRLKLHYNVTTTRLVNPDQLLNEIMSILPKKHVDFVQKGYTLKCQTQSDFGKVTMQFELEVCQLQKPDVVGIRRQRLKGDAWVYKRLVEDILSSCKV

[10] = target: MAP kinase-interacting serine/threonine-protein kinase 1 (Homo sapiens) (UniProt Q9BUB5); assay: Inhibition of MNK1 (unknown origin) at 10 uM relative to control; procedure, shortened: as §2
Chain of MAP kinase-interacting serine/threonine-protein kinase 1 (Homo sapiens) (Q9BUB5 whole entry, looked up): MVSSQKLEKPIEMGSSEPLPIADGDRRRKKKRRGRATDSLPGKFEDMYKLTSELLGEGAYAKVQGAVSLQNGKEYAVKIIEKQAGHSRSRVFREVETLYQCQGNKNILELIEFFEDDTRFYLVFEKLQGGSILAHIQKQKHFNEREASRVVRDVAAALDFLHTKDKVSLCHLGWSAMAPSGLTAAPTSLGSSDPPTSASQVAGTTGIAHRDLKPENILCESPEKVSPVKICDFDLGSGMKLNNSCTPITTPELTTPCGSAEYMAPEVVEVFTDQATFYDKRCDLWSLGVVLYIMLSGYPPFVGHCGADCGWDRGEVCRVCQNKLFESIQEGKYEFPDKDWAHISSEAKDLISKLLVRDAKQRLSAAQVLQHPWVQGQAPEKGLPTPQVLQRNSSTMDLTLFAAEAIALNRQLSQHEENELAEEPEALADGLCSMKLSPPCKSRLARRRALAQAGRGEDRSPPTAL

[11] = target: Phosphorylase kinase (Homo sapiens) (UniProt P15735+P46020+P46019+Q93100+Q16816); assay: Inhibition of PHK (unknown origin) at 10 uM relative to control; format: protein-complex assay; procedure, shortened: as §2
[12] = target: Serine/threonine-protein kinase pim-1 (Homo sapiens) (UniProt P11309); assay: Inhibition of PIM1 (unknown origin) at 10 uM relative to control; procedure, shortened: as §2
[13] = target: RAC-beta serine/threonine-protein kinase (Homo sapiens) (UniProt P31751); assay: Inhibition of PKBb (unknown origin) at 10 uM relative to control; procedure, shortened: as §2
Chain of RAC-beta serine/threonine-protein kinase (Homo sapiens) (P31751 whole entry): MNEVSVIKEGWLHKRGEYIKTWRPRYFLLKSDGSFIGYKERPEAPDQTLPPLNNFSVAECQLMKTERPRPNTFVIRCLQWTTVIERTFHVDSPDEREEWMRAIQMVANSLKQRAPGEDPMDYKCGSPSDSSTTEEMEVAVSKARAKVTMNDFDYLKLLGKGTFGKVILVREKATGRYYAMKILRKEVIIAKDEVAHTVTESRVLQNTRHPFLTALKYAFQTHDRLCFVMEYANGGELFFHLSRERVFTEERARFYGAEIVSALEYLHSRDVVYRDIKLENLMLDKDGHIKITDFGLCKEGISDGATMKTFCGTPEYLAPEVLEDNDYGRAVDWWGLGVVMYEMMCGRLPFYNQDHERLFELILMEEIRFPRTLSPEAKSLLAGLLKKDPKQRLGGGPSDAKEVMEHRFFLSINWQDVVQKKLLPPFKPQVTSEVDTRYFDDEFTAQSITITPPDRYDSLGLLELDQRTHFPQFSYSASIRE

[14] = target: Protein kinase C alpha type (Homo sapiens) (UniProt P17252); assay: Inhibition of PKCa (unknown origin) at 10 uM relative to control; procedure, shortened: as §2
[15] = target: Proto-oncogene tyrosine-protein kinase Src (Homo sapiens) (UniProt P12931); assay: Inhibition of Src (unknown origin) at 10 uM relative to control; procedure, shortened: as §3
Chain of Proto-oncogene tyrosine-protein kinase Src (Homo sapiens) (P12931 2-536 limits assumed): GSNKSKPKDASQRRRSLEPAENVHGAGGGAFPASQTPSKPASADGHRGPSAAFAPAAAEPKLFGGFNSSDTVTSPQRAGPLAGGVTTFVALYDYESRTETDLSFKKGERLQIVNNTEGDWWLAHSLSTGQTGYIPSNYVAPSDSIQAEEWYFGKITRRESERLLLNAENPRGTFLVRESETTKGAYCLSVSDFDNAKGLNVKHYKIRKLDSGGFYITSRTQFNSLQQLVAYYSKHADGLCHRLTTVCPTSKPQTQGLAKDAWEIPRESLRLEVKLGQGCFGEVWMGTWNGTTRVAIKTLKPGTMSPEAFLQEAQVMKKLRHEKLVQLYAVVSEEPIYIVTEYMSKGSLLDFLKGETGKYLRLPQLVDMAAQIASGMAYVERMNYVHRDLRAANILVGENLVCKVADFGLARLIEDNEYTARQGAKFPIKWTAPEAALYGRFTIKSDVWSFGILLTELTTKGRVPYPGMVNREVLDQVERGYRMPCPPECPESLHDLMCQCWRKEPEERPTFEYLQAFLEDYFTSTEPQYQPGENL

[16] = target: Tyrosine-protein kinase Yes (Homo sapiens) (UniProt P07947); assay: Inhibition of YES1 (unknown origin) at 10 uM relative to control; procedure, shortened: as §3
Chain of Tyrosine-protein kinase Yes (Homo sapiens) (P07947 2-543 limits assumed): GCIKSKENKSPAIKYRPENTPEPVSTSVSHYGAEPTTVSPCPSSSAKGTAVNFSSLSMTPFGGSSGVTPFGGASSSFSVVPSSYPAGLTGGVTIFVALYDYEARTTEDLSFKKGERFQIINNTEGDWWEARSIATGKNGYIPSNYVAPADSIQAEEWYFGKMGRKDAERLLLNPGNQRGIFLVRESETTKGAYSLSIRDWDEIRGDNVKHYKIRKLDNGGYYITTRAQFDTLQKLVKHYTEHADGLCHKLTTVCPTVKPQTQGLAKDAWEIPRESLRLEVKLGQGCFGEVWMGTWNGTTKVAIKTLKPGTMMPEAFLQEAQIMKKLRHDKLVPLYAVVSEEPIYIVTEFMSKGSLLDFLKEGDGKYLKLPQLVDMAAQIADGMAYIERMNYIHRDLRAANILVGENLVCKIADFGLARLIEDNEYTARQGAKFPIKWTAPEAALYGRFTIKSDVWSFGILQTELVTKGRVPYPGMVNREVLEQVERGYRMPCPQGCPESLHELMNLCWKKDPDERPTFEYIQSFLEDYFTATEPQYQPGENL

Row | Structure (SMILES) | inhibition [1] | inhibition [2] | inhibition [3] | inhibition [4] | inhibition [5] | inhibition [6] | inhibition [7] | inhibition [8] | inhibition [9] | inhibition [10] | inhibition [11] | inhibition [12] | inhibition [13] | inhibition [14] | inhibition [15] | inhibition [16]
1 | Cc1n[nH]c2ccnc(Nc3ccc4ncsc4c3)c12 | 77% | 77% | 84% | 73% | 0% | – | – | – | – | – | – | – | – | – | – | –
2 | Cc1n[nH]c2ccnc(OC3CCCCC3)c12 | 86% | 92% | 84% | 73% | 20% | 88% | 0% | 92% | 95% | 12% | 82% | 60% | 28% | 61% | 47% | 44%
3 | Cc1n[nH]c2ccnc(Nc3ccccc3F)c12 | 46% | 43% | 61% | 38% | 17% | 80% | 0% | 39% | 83% | 18% | 45% | 67% | 15% | 26% | 23% | 26%
4 | Cc1n[nH]c2ccnc(NC3CCCCC3)c12 | 27% | 55% | 59% | 51% | 10% | 80% | 0% | 39% | 91% | 0% | 60% | 66% | 24% | 25% | 0% | 30%
